Data published in ChEMBL document CHEMBL3098105, “7,7'-Diazaindirubin--a small molecule inhibitor of casein kinase 2 in vitro and in cells” (Bioorg Med Chem, 2014).
Activity calls are given as the source filed them. The rule behind the calls is not given here.

Columns and labels:
[1] = Antiproliferative activity against human NCI-ADR-RES cells after 3 days by sulforhodamine B assay; type: functional; conditions: 72 h
Outline: (§1)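 Tested in the NCI 60 cell line panel. GI50 is the concentration giving 50% inhibition of cell growth, and values are the mean of two series of tests.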

[2] = biological target: Mitogen-activated protein kinase 12 (Homo sapiens) (UniProt P53778); assay: Inhibition of human SAPK3 assessed as residual activity at 1 uM relative to control
[3] = Antiproliferative activity against human HOP92 cells after 3 days by sulforhodamine B assay; type: functional; conditions: HOP-92, 72 h; outline: as §1
[4] = tested on: DU-145; assay: Antiproliferative activity against human DU145 cells after 3 days by sulforhodamine B assay; type: functional; conditions: DU-145, 72 h; outline: as §1
[5] = tested on: MCF7; assay: Cell cycle arrest in human MCF7 cells assessed as accumulation at G2/M phase at 0.5 uM after 24 hrs using propidium iodide staining by FACS analysis (reference value: 22.13%); type: functional
[6] = biological target: Proto-oncogene tyrosine-protein kinase receptor Ret (Homo sapiens) (UniProt P07949); assay: Inhibition of RET (unknown origin) assessed as residual activity at 10 uM relative to control
[7] = biological target: Homeodomain-interacting protein kinase 2 (Homo sapiens) (UniProt Q9H2X6); assay: Inhibition of human HIPK2 assessed as residual activity at 1 uM relative to control
[8] = tested on: U-251; assay: Antiproliferative activity against human U251 cells after 3 days by sulforhodamine B assay; type: functional; conditions: U-251, 72 h
[9] = tested on: NCI-H23; assay: Antiproliferative activity against human NCI-H23 cells after 3 days by sulforhodamine B assay; type: functional; conditions: NCI-H23, 72 h; outline: as §1
[10] = biological target: Tyrosine-protein kinase SYK (Homo sapiens) (UniProt P43405); assay: Inhibition of human Syk assessed as residual activity at 1 uM relative to control
[11] = biological target: Proto-oncogene tyrosine-protein kinase Src (Homo sapiens) (UniProt P12931); assay: Inhibition of SRC (unknown origin) assessed as residual activity at 10 uM relative to control
[12] = biological target: Vascular endothelial growth factor receptor 3 (Homo sapiens) (UniProt P35916); assay: Inhibition of human Flt4 assessed as residual activity at 1 uM relative to control
[13] = biological target: Platelet-derived growth factor receptor alpha (Homo sapiens) (UniProt P16234); assay: Inhibition of PDGFR-alpha (unknown origin) assessed as residual activity at 1 uM relative to control
[14] = biological target: Tyrosine-protein kinase JAK2 (Homo sapiens) (UniProt O60674); assay: Inhibition of JAK2 (unknown origin) assessed as residual activity at 1 uM relative to control
[15] = tested on: CAKI-1; assay: Antiproliferative activity against human CAKI-1 cells after 3 days by sulforhodamine B assay; type: functional; conditions: CAKI-1, 72 h; outline: as §1
[16] = tested on: BT-549; assay: Antiproliferative activity against human BT549 cells after 3 days by sulforhodamine B assay; type: functional; conditions: BT-549, 72 h; outline: as §1
[17] = biological target: Tyrosine-protein kinase Fgr (Homo sapiens) (UniProt P09769); assay: Inhibition of human Fgr assessed as residual activity at 1 uM relative to control
[18] = biological target: Protein kinase C gamma type (Homo sapiens) (UniProt P05129); assay: Inhibition of human PKCgamma assessed as residual activity at 1 uM relative to control
[19] = biological target: Mitogen-activated protein kinase kinase kinase 9 (Homo sapiens) (UniProt P80192); assay: Inhibition of human MLK1 assessed as residual activity at 1 uM relative to control
[20] = biological target: Mitogen-activated protein kinase 1 (Homo sapiens) (UniProt P28482); assay: Inhibition of human MAPK2 assessed as residual activity at 1 uM relative to control
[21] = biological target: Tyrosine-protein kinase ABL1 (Homo sapiens) (UniProt P00519); assay: Inhibition of ABL1 (unknown origin) assessed as residual activity at 10 uM relative to control
[22] = biological target: Ribosomal protein S6 kinase beta-1 (Homo sapiens) (UniProt P23443); assay: Inhibition of human p70S6K assessed as residual activity at 1 uM relative to control
[23] = biological target: LIM domain kinase 1 (Homo sapiens) (UniProt P53667); assay: Inhibition of human LIMK1 assessed as residual activity at 1 uM relative to control
[24] = biological target: Ephrin type-B receptor 1 (Homo sapiens) (UniProt P54762); assay: Inhibition of human EphB1 assessed as residual activity at 1 uM relative to control
[25] = biological target: Macrophage colony-stimulating factor 1 receptor (Homo sapiens) (UniProt P07333); assay: Inhibition of human Fms assessed as residual activity at 1 uM relative to control
[26] = biological target: Serine/threonine-protein kinase DCLK2 (Homo sapiens) (UniProt Q8N568); assay: Inhibition of human DCAMKL2 assessed as residual activity at 1 uM relative to control
[27] = biological target: T1, Aurora kinase A (Homo sapiens) (UniProt O14965); assay: Inhibition of human Aurora-A assessed as residual activity at 1 uM relative to control
T1 sequence (whole entry): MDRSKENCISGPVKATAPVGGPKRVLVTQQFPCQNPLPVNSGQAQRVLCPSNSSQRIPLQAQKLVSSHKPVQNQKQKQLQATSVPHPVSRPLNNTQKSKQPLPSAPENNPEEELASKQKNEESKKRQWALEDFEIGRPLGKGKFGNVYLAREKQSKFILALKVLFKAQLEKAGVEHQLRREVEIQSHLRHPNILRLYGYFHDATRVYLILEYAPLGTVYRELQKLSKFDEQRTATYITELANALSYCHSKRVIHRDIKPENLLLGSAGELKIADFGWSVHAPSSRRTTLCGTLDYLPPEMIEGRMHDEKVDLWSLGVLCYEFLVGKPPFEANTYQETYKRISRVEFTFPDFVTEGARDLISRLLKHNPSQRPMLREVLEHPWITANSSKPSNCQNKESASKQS

[28] = tested on: LOX IMVI; assay: Antiproliferative activity against human LOXIMVI cells after 3 days by sulforhodamine B assay; type: functional; conditions: 72 h; outline: as §1
[29] = biological target: Calcium/calmodulin-dependent protein kinase type 1 (Homo sapiens) (UniProt Q14012); assay: Inhibition of human CaMK1 assessed as residual activity at 1 uM relative to control
[30] = biological target: PAS domain-containing serine/threonine-protein kinase (Homo sapiens) (UniProt Q96RG2); assay: Inhibition of human PASK assessed as residual activity at 1 uM relative to control
[31] = biological target: Casein kinase II (Homo sapiens) (UniProt P67870+P68400+P19784); assay: Inhibition of CK2 in human MCF7 cells assessed as reduction of Akt phosphorylation at S473 at 0.25 to 8 uM after 2 hrs by Western blot analysis; type: cell-based
Outline: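 Cells were lysed in urea lysis buffer (6 M urea, NaF, Na3VO4, protease inhibitors). 20–40 µg protein was run on 10% SDS-PAGE and detected by ECL. Primary antibodies (pAkt S473, PARP, β-actin loading control) were used at 1:1000 overnight at 4 °C. DMSO was the vehicle control. For the pAkt blots, cells were treated for 2 h with Ly294002 as positive control.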

[32] = tested on: HCT-116; assay: Antiproliferative activity against human HCT116 cells after 3 days by sulforhodamine B assay; type: functional; conditions: HCT-116, 72 h; outline: as §1

Chain of Ribosomal protein S6 kinase beta-1 (Homo sapiens) (P23443 whole entry, looked up, the tested form may be a part): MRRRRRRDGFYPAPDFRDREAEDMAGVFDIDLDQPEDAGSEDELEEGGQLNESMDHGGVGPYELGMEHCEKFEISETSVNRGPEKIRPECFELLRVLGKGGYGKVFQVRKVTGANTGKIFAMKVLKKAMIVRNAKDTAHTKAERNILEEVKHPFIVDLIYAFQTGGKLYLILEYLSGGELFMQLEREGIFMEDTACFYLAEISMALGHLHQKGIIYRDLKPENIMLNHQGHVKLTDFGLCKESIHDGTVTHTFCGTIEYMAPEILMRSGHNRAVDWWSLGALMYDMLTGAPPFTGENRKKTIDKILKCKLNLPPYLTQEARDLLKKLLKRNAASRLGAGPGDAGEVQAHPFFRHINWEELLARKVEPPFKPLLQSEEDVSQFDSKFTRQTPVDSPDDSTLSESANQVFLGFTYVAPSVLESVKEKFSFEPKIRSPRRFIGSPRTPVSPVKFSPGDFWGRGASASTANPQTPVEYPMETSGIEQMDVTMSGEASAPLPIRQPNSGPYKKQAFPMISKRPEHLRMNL
Chain of Tyrosine-protein kinase JAK2 (Homo sapiens) (O60674 whole entry): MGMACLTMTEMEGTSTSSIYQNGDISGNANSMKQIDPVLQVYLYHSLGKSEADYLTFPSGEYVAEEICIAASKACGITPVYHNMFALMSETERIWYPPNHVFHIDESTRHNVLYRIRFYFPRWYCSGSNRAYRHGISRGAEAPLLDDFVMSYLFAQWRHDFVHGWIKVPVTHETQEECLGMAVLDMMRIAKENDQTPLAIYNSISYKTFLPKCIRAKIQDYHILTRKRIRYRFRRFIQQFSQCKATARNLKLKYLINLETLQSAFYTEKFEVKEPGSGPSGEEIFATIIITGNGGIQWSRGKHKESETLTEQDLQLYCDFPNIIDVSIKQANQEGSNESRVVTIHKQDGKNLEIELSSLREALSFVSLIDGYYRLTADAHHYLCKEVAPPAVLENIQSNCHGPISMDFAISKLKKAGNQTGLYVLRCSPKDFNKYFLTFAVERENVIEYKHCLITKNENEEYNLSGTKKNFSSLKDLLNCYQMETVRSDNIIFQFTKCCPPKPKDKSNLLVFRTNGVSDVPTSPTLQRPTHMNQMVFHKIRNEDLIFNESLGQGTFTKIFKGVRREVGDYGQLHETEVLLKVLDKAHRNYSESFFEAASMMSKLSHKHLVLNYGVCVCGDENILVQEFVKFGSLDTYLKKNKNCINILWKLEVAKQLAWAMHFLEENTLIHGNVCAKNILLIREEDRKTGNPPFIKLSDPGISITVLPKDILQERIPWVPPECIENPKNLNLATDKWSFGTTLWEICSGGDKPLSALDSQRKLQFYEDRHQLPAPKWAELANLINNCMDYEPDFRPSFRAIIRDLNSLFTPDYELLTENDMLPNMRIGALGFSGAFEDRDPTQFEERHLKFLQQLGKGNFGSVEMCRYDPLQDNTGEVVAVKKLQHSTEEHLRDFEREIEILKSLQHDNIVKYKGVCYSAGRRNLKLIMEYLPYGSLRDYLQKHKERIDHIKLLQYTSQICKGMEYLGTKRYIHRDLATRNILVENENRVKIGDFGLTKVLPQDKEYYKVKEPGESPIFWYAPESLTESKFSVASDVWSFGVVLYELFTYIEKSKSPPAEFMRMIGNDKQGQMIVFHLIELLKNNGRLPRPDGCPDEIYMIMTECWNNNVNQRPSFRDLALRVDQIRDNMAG
Chain of PAS domain-containing serine/threonine-protein kinase (Homo sapiens) (Q96RG2 whole entry, the tested form may be a part): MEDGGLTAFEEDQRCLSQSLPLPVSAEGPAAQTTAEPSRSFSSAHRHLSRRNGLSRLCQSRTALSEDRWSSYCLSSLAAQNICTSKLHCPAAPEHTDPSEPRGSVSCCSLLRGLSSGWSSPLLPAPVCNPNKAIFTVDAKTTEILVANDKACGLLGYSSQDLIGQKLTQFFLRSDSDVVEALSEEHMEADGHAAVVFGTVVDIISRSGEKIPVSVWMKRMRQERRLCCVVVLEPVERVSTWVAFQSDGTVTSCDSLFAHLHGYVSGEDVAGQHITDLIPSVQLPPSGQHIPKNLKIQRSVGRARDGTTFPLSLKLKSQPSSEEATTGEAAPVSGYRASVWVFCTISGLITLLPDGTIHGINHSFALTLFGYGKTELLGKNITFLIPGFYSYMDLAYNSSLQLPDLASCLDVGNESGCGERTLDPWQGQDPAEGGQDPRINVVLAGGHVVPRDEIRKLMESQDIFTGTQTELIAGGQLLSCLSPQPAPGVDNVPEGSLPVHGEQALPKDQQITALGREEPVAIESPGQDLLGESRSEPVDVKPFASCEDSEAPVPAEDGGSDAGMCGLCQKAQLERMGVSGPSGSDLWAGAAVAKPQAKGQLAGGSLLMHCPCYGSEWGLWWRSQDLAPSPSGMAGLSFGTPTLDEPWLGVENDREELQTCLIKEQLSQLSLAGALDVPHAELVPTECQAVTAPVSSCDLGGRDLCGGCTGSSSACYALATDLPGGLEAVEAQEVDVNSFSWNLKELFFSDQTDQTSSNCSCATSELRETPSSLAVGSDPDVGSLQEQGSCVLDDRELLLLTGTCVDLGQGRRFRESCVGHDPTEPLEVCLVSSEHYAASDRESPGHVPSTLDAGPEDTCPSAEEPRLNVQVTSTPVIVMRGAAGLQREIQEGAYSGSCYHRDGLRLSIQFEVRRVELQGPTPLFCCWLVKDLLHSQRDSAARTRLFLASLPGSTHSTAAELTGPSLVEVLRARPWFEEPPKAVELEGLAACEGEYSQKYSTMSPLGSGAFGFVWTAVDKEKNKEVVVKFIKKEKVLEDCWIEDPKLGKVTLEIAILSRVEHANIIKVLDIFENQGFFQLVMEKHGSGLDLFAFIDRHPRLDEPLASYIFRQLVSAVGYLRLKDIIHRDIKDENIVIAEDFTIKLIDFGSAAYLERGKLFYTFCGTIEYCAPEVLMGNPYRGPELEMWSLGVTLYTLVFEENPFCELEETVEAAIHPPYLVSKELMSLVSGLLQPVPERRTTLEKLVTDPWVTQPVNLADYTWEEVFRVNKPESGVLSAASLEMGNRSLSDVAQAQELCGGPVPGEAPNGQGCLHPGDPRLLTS
Chain of Tyrosine-protein kinase ABL1 (Homo sapiens) (P00519 whole entry): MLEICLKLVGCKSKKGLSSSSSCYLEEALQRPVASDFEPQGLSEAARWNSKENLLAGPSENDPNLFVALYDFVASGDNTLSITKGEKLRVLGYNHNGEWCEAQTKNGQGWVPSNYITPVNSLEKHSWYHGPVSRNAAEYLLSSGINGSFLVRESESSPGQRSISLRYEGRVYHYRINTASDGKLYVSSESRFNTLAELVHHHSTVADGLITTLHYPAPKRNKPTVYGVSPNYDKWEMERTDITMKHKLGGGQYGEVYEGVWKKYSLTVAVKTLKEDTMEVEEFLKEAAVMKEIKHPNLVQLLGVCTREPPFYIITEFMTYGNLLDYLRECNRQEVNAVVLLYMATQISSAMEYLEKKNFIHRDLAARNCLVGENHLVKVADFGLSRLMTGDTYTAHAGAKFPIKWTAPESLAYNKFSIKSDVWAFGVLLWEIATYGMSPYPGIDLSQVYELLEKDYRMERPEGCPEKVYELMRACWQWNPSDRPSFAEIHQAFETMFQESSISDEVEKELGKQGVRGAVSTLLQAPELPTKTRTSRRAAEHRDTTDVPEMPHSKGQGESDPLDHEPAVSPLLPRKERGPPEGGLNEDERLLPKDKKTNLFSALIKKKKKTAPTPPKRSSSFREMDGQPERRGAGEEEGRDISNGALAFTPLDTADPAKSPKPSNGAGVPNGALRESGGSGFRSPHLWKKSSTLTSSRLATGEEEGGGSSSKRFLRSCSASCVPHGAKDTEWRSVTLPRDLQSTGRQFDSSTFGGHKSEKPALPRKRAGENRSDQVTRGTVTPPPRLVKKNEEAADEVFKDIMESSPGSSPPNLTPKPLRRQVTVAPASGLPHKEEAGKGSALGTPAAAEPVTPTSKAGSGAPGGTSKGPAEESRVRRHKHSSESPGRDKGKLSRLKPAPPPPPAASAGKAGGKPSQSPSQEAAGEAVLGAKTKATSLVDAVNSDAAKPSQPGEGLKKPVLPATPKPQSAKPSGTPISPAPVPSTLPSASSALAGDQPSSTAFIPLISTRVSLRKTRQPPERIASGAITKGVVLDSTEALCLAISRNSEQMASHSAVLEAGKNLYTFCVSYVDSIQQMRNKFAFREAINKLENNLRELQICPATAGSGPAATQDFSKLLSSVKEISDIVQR
Chain of Calcium/calmodulin-dependent protein kinase type 1 (Homo sapiens) (Q14012 whole entry, looked up, the tested form may be a part): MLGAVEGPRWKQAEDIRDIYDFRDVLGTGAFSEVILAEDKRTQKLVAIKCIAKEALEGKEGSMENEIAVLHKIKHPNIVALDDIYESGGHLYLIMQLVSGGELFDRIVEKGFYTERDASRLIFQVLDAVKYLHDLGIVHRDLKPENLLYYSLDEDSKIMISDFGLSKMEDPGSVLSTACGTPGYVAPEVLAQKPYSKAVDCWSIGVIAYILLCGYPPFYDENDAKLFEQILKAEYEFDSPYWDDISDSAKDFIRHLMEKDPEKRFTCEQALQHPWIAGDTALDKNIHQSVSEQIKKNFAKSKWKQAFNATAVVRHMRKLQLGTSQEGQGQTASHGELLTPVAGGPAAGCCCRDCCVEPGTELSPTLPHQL
Chain of Tyrosine-protein kinase Fgr (Homo sapiens) (P09769 2-529 limits assumed): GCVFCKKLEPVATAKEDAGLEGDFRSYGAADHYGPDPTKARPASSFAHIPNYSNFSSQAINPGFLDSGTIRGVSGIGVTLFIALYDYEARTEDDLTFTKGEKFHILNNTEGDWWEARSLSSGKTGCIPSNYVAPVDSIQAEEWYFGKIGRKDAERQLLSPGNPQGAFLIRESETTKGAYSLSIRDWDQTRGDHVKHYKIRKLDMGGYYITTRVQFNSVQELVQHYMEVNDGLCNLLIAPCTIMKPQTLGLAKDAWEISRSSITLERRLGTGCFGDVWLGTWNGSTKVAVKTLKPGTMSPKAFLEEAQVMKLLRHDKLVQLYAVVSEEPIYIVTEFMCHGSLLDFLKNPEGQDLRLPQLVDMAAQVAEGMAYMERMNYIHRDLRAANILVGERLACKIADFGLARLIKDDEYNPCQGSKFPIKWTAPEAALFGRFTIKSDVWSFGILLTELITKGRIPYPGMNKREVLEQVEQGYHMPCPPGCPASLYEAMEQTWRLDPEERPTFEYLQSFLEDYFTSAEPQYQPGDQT

Activity [2]: 101%
GI50 [4]: 474 nM
Activity [6]: 97%
Activity [7]: 115%
GI50 [8]: 1100 nM
GI50 [9]: 376 nM
Activity [10]: 91%
Activity [11]: 107%
Activity [12]: 68%
Activity [13]: 94%
Activity [14]: 103%
GI50 [16]: 1600 nM
Activity [17]: 114%
Activity [18]: 114%
Activity [19]: 61%
Activity [20]: 104%
Activity [21]: 92%
Activity [22]: 133%
Activity [23]: 80%
Activity [24]: 114%
Activity [25]: 91%
Activity [26]: 100%
Activity [27]: 60%
Activity [29]: 120%
Activity [30]: 132%
inhibition [31]: Active
GI50 [32]: 1010 nM
SMILES: O=C1Nc2ncccc2/C1=C1/Nc2ncccc2C1=O
GI50 [1]: 1390 nM
GI50 [3]: 3.04 µM
Activity [5]: 21.21%
GI50 [15]: 1020 nM
GI50 [28]: 338 nM
